Published values collected from several papers.
Lines come from different studies, so protocols differ.
Technique: competition with immobilised ligand
JAK3 JH1: Tyrosine-protein kinase JAK3, JH1 (JAK3, Homo sapiens, UniProt P52333)
JAK3: Tyrosine-protein kinase JAK3 (JAK3, Homo sapiens, UniProt P52333)

| SMILES | target | observed | concentration | remaining binding [%] |
| --- | --- | --- | --- | --- |
| CC1=C(C#N)C(c2ccc3c(c2)c(NC(=O)c2ccccc2C)nn3C)C(C#N)=C(C)N1 | JAK3 JH1 | cell-free assay | 1 µM | 83 |
| CNC(=O)[C@@H]1CC[C@@H](n2c(-c3ccc4cnccc4c3)nc3ccc(C(=O)NCc4cccc(C(N)=O)c4)cc32)C1 | JAK3 JH1 | binding | 1 µM | 100 |
| COc1ccc2cc(OCC3(C(=O)O)CN(C(=O)c4ccc(F)cc4)C3)ccc2c1 | JAK3 JH1 | cell-free assay | 1 µM | 100 |
| O=C(c1ccc(Nc2ncc(Cl)c(-c3ccc(Cl)s3)n2)cc1)N1CCC(N2CCCC2)CC1 | JAK3 JH1 | binding | 1 µM | 0.3 |
| Nc1ncc2c(n1)-c1c([nH]c3ccc(C#CC4CC4)cc13)CCCC2 | JAK3 JH1 | binding | 1 µM | 80 |
| CS(=O)(=O)NCC[C@H](NC(=O)c1cncc2c1cnn2-c1ccc(F)cc1)c1ccnc(S(C)(=O)=O)c1 | JAK3 JH1 | cell-free assay | 1 µM | 100 |
| O=C(Nc1c[nH]nc1C(=O)NC1CCNCC1)c1cc(F)cc(F)c1 | JAK3 JH1 | binding | 1 µM | 100 |
| NS(=O)(=O)c1cc(NC(=O)C2(c3ccccc3Cl)CC2)ccc1Oc1cccc(Cl)c1 | JAK3 JH1 | cell-free assay | 1 µM | 64 |
| C[C@@H](c1ccc(-n2cnc3c(N)ncnc32)cc1)N1CCc2nn(C)c(Cc3ccccc3)c2C1=O | JAK3 JH1 | binding | 0.1 µM | 96 |
| C[C@@H]1CN(c2ccc3ncc(-c4ccc5[nH]nc(C6CC6)c5c4)n3n2)C[C@H](C)O1 | JAK3 | binding | 50 nM | 76 |
| CC1CCCN1c1nccc(-c2cnn3ncccc23)n1 (stereo not shown) | JAK3 JH1 | cell-free assay | 1 µM | 97 |
| CNC(=O)c1ccc(Nc2ncc(C(F)(F)F)c(NCc3nccnc3N(C)S(C)(=O)=O)n2)cc1 | JAK3 | binding | 1 µM | 8.2 |
| COc1ccnn2ncc(-c3ccnc(N(C)C)n3)c12 | JAK3 JH1 | cell-free assay | 1 µM | 94 |
| Cc1noc([C@H]2C[C@@H](c3ccc(C(F)(F)F)cc3)CN(C(=O)N3CCS(=O)(=O)C3)C2)n1 | JAK3 JH1 | cell-free assay | 1 µM | 100 |
| FC(F)(F)Oc1cccc(-c2cnc3ccc(-c4ccncc4)nn23)c1 | JAK3 JH1 | cell-free assay | 5 µM | 23 |
| COc1ncc2cc3ccccc3nc2c1C#N | JAK3 JH1 | cell-free assay | 5 µM | 63 |
| Cc1cnc(Nc2ccc(C(=O)N3CCC(N4CCCC4)CC3)cc2)nc1-c1cc2ccccc2s1 | JAK3 JH1 | binding | 1 µM | 0 |
| CN(C)c1nccc(-c2cnn3ncccc23)n1 | JAK3 JH1 | cell-free assay | 1 µM | 0 |
| O=C(NCCCN1CCOCC1)c1ccc(Nc2ncc(Cl)c(-c3ccc(Cl)s3)n2)cc1 | JAK3 JH1 | binding | 1 µM | 0.8 |
| Cc1cnn2ncc(-c3ccnc(N(C)C)n3)c2c1 | JAK3 JH1 | cell-free assay | 1 µM | 91 |
| N#CC1(c2ccccn2)CCN(Cc2cc(C(=O)N3CCCC3)c(=O)n3ccccc23)CC1 | JAK3 JH1 | cell-free assay | 1 µM | 100 |
| c1cncc(-c2cccc(Nc3nccc(NC4CCCCC4)n3)c2)c1 | JAK3 JH1 | binding | 10 µM | 6.4 |
